An excerpt weighted towards active compounds, which were near 4.9% of everything screened.
APP 5'UTR act: APP 5'UTR luciferase reporter activation. SH-SY5Y APP 5'UTR luciferase reporter, luminescence; zero percent = DMSO vehicle wells. activation, % at 2 µM. actives 1% (n = 190,000);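 active = activation above a set limit, based on mean plus 3 SD of controls, cut at about 140% in these data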
STAT3 inh-1: reduces IL-6 driven STAT3 reporter signal | U3A cells, IL-6 STAT3-luciferase reporter, luminescence; host cell line lacks STAT1 | inhibition, % at 5.5 µM | actives 0.89% (n = 190,000) | AID 862;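 active = inhibition above the mean inhibition across all screened compounds plus 3 SD, cut at about 44% in these data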
STAT3 act: STAT3 signaling activation; U3A cells, IL-6 STAT3-luciferase reporter, luminescence; 100% = signal with IL-6 EC80 alone; activation (% of control), % at 5.6 µM; actives 0.91% (n = 190,000); AID 871;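 active = activation above the screen-wide mean of compound activation plus 3 SD, cut at about 130% in these data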
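System – human U3A cells carrying STAT3-luciferase construct · Probe or stimulus – Interleukin-6, 33 ng/mL · Schedule – compound 1 h, then IL-6 6 h at 37 °C · Signal – luminescence from STAT3-driven luciferase reporter · Evaluation – percent of IL-6-only median luminescence · Benchmarks – IL-6-only high control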
NF-kB neuron act: compounds increasing NF-kB expression in human neuronal cells; NF-kB reporter expression; active compounds read high; fold change at 12.5 µM; actives 1.6% (n = 190,000); in the data active = fold change above about 3.3
STAT1 blocker: STAT1 signaling inhibition. NIH 3T3 STAT1-luciferase reporter, IFN-gamma, luminescence. inhibition, % at 5.5 µM. actives 0.35% (n = 200,000). AID 920;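 active = inhibition above a set limit, the mean inhibition across all tested compounds plus 3 SD, cut at about 34% in these data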
STAT1 act: STAT1 signaling activation; activation (% of control), % at 5.5 µM; actives 2.6% (n = 200,000); NIH 3T3 STAT1-luciferase reporter, IFN-gamma, luminescence; 100% = IFN-gamma alone, no compound;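 active = activation above the screen-wide mean activation plus 3 SD, cut at about 130% in these data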
STAT3 inh-2: confirmation of STAT3 signaling inhibitors | inhibition, % at 5.7 µM | AID 1265 | U3A cells, IL-6 STAT3 luciferase reporter, luminescence; cell line lacks STAT1 | actives 45% (n = 1,200) | shares compounds with STAT3 inh-1;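 active = inhibition above the hit cutoff computed for the primary STAT3 screen, cut at about 44% in these data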
NFkB inh 2: inhibits NF-kappaB, counter-screen to STAT3 inhibitors. shares compounds with STAT3 inh-1. HEK293T NF-kB luciferase reporter, TNF-alpha induced. inhibition, % at 5.7 µM. actives 36% (n = 1,200). AID 1308;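 active = inhibition above the mean of solvent-only control wells plus 3 SD, cutoff set per campaign, cut at about 13% in these data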
STAT1 inh STAT3c: counter-screen for STAT3 inhibitors: STAT1 inhibition | AID 1317 | actives 27% (n = 1,200) | shares compounds with STAT3 inh-1 | NIH 3T3 STAT1-luciferase reporter, IFN-gamma induced, luminescence | inhibition, % at 5.7 µM;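 active = inhibition above the mean plus 3 SD of solvent-only control wells, limit set per screening run, cut at about 16% in these data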
Large screens that a line does not name were inactive (follow-up assays come after a bar, where shown).

CCOc1ccc(N=c2scc(-c3ccc(OC)cc3)n2CCO)cc1	STAT3 inh-1 59 | STAT3 inh-2 inactive | NFkB inh 2 inactive | STAT1 inh STAT3c inactive
CC(=O)c1cn(CC(=O)Nc2cccc(C)c2C)c2ccccc12	STAT3 inh-1 49.1 | STAT3 inh-2 43.7 | NFkB inh 2 15.0 | STAT1 inh STAT3c 22.6
COc1ccc(CNC(=O)C2CCC(CNc3nc(=S)[nH]c4ccccc34)CC2)cc1 (configuration not stated)	none
COc1nc(NCCO)nc(Nc2ccccc2F)n1	none
COc1c(C)cc(NC(=O)c2ccc3c(c2)NC(=O)CO3)cc1C	STAT3 inh-1 45.3 | STAT3 inh-2 inactive | NFkB inh 2 inactive | STAT1 inh STAT3c inactive
Cc1cc(CNC(=O)c2cccc([N+](=O)[O-])c2C)c2ccccc2n1	STAT3 inh-1 51 | STAT3 inh-2 54 | NFkB inh 2 14 | STAT1 inh STAT3c 22
O=C(Nc1ccc(Cc2ccncc2)cc1)c1ccc(S(=O)(=O)N2CCCC2)cc1	STAT3 inh-1 68.0 | STAT3 inh-2 66.4 | NFkB inh 2 14.8 | STAT1 inh STAT3c inactive
CCOc1ccc(-c2nnc(SCC(=O)Nc3cc(C)on3)o2)cc1	STAT3 inh-1 49 | STAT3 inh-2 inactive | NFkB inh 2 16 | STAT1 inh STAT3c inactive
COc1ccc(Cl)cc1NC(=O)COC(=O)/C=C/c1c(C)nn(C2CCS(=O)(=O)C2)c1Cl (configuration not stated)	STAT3 inh-1 45.5 | STAT3 inh-2 inactive | NFkB inh 2 inactive | STAT1 inh STAT3c inactive
Cc1ccn(CCC(=O)N2CCCC(CCC(=O)N3CCN(c4ccccn4)CC3)C2)n1 (configuration not stated)	none
Cc1ccc(NC(=O)c2ccc3c(c2)OCCO3)cc1	APP 5'UTR act 145, STAT3 inh-1 77, NF-kB neuron act 4.1 | STAT3 inh-2 inactive | NFkB inh 2 inactive | STAT1 inh STAT3c inactive
O=C(CCl)N(c1ccccc1)c1c[nH]c2ccccc12	STAT3 inh-1 44.8 | STAT3 inh-2 inactive | NFkB inh 2 18.7 | STAT1 inh STAT3c 27.8
CCCCCc1ccc(OCCOCCn2c[n+](C)c3ccccc32)c(CCCCC)c1	STAT3 inh-1 56 | STAT3 inh-2 66 | NFkB inh 2 16 | STAT1 inh STAT3c 23
CC(=O)Nc1ccccc1C(=O)C(=O)Nc1cccc(C(=O)N2CC(C)CC(C)C2)c1 (configuration not stated)	none
CC(C)CNC(=O)c1ccccc1NC(=O)CN(c1ccccc1)S(=O)(=O)N(C)C	none
CC(C)Oc1ccc(C(=O)Nc2ccc(N(C)C)cc2)cc1	STAT3 inh-1 54 | STAT3 inh-2 inactive | NFkB inh 2 inactive | STAT1 inh STAT3c inactive
CN(C)c1ccc(-c2nnc(-c3cccs3)o2)cc1	APP 5'UTR act 163.3, STAT3 inh-1 54.9, NF-kB neuron act 7.23 | STAT3 inh-2 inactive | NFkB inh 2 inactive | STAT1 inh STAT3c inactive
Cc1cccc(NC(=O)c2ccc3c(Cl)c4c(nc3c2)CCCC4)n1	APP 5'UTR act 160, STAT3 inh-1 64, STAT1 act 145 | STAT3 inh-2 inactive | NFkB inh 2 inactive | STAT1 inh STAT3c inactive
Cc1ccc(NC(=O)N2CCc3ccccc32)cc1	APP 5'UTR act 170, STAT3 inh-1 56, NF-kB neuron act 8.1 | STAT3 inh-2 inactive | NFkB inh 2 inactive | STAT1 inh STAT3c inactive
COc1ccc(CCNc2ccc(N3C(=O)CC(C)C3=O)cc2[N+](=O)[O-])cc1OC (configuration not stated)	STAT3 inh-1 70 | STAT3 inh-2 58 | NFkB inh 2 17 | STAT1 inh STAT3c inactive
CCc1ccccc1NC(=O)CSc1ccsc1[N+](=O)[O-]	none
CN(C)S(=O)(=O)c1ccc(C(=O)Nc2nc(-c3cccs3)cs2)cc1	STAT3 inh-1 53 (no result: APP 5'UTR act) | STAT3 inh-2 44 | NFkB inh 2 inactive | STAT1 inh STAT3c inactive
CN(C(=O)CCn1c(=S)oc2ccccc21)c1ccc(F)cc1	none
COc1ccccc1-c1nnc(SC)n1C	none
COCCCNc1nc2c(-c3ccc(Cl)cc3)nnn2c2ccccc12	none
COc1ccc(CCN=C(C)C2=C(O)C(c3ccccc3)OC2=O)cc1OC (configuration not stated)	none
CCOc1ccc(-c2noc(CCC(=O)O)n2)cc1	STAT3 inh-1 59 | STAT3 inh-2 inactive | NFkB inh 2 24 | STAT1 inh STAT3c inactive
CCC(=O)Nc1ccc2oc(-c3cccc(C)c3)nc2c1	APP 5'UTR act 190, STAT3 inh-1 64, NF-kB neuron act 3.5 | STAT3 inh-2 inactive | NFkB inh 2 inactive | STAT1 inh STAT3c inactive
CCOc1ccc(-c2nc(-c3ccccc3C)no2)cc1	STAT3 inh-1 46.2 (no result: NF-kB neuron act) | STAT3 inh-2 inactive | NFkB inh 2 inactive | STAT1 inh STAT3c inactive
CCC(C)c1ccccc1NC(=O)COC(=O)c1ccc2c(c1)S(=O)(=O)c1ccccc1C2=O (configuration not stated)	none
O=C(CCc1ccccc1)NNC(=S)NC(=O)c1ccc(Cl)cc1	none
Cc1cc(C(=O)COC(=O)C(C)NC(N)=O)c(C)n1Cc1ccco1 (configuration not stated)	none
Cc1cccc(C)c1NC(=O)NC1(C(=O)N2CCOCC2)CCCCC1	none
COc1ccc(OCc2nnc(SCC(=O)c3ccccc3)o2)cc1	none
Cc1ccc2nc(-c3ccc(NC(=O)COC(=O)c4ccc(=O)[nH]c4)cc3)sc2c1	APP 5'UTR act 165, STAT3 inh-1 56, NF-kB neuron act 6.5, STAT1 act 135 | STAT3 inh-2 inactive | NFkB inh 2 inactive | STAT1 inh STAT3c inactive
COc1cc(OC)cc(-c2nc(-c3ccccc3)no2)c1	none (no result: APP 5'UTR act)
CCCSc1nc(-c2ccccc2)cc(C(F)(F)F)c1C#N	none
Cc1ccc(-c2nnc(SCC(=O)Nc3ccccc3F)o2)cc1	STAT3 inh-1 56 | STAT3 inh-2 inactive | NFkB inh 2 inactive | STAT1 inh STAT3c inactive
Cc1nc2ccc(NC(=O)c3cc(S(=O)(=O)N(C)c4ccccc4)ccc3Cl)cc2s1	STAT3 inh-1 55 | STAT3 inh-2 64 | NFkB inh 2 26 | STAT1 inh STAT3c 27
Nc1cc2c(cc1C(=O)c1cccc(Br)c1)OCCO2	none
O=C(Nc1ccn(Cc2ccccc2F)n1)c1ccc(COc2ccccc2Cl)cc1	STAT3 inh-1 46 | STAT3 inh-2 46 | NFkB inh 2 inactive | STAT1 inh STAT3c inactive
Cc1ccnc(N2CCC(C(=O)NNC(=O)COc3cccc4ccccc34)CC2)n1	none
O=C(CSc1nnc2ccccn12)c1ccc(Cl)cc1	none
Cc1ccc(NC(=O)N2CCc3ccccc32)cc1C	APP 5'UTR act 160, STAT3 inh-1 62, NF-kB neuron act 9.2 | STAT3 inh-2 inactive | NFkB inh 2 inactive | STAT1 inh STAT3c inactive
